Reference: PMC10694493 (Cell Reports Methods, 2023)

Assay: B2LiVe 1D-1H amide-selective NMR, solution-to-membrane partitioning
Format: binding
Conditions: POPC:POPG 9:1 LUV; 3 μM protein; pH 4.2
Outline: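 Test protein held constant while POPC:POPG 9:1 LUV (reverse-phase evaporation, 40 mM stock, extruded through 1.2 μm filters) are titrated from 0 to 2 mM. Buffer: 20 mM HEPES-Na, 20 mM NaCl, 5% D2O, 25°C. 1D amide-selective HET-SOFAST 1H spectra at 800 MHz, PC9 120° pulse centred at 9.5 ppm. Fraction in solution is taken from the amide integral after subtracting the highest-lipid vesicle spectrum.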

B1: apo-Mb: apo-myoglobin, 16.9 kDa amphitropic protein, Sigma-Aldrich (protein, UniProt P68082 2-154, looked up)
Myoglobin: GLSDGEWQQVLNVWGKVEADIAGHGQEVLIRLFTGHPETLEKFDKFKHLKTEAEMKASEDLKKHGTVVLTALGGILKKKGHHEAELKPLAQSHATKHKIPIKYLEFISDAIIHVLHSKHPGDFGADAQGAMTKALELFRNDIAAKYKELGFQG
modifications: heme-free
NMR signal remaining at the highest lipid concentration: completely disappears
